Measured values taken from ChEMBL document CHEMBL1147518, “Hydroxytriamides as potent gamma-secretase inhibitors” (Bioorg Med Chem Lett, 2004).

Biological target: Gamma-secretase
Test: Inhibition of gamma-secretase activity in H4 human neuroglioma cells by measuring amyloid beta production; Inactive
Assay type: cell-based
Summary of the method: (§1)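 H4 human neuroglioma cells expressing HPLAP-βAPP164SFAD, grown in high-glucose DMEM with 10% FBS, pen-strep, 2 mM glutamine and geneticin, plated in 96 wells; after attachment, medium swapped for Ultraculture containing compound (1% DMSO final), overnight incubation. Aβ1-40 in conditioned medium measured by sandwich ELISA (C-terminal Aβ40-specific capture, HRP N-terminal detection, TMB/phosphoric acid). Means of two experiments, 16 data points each.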

IC50 [nM]	Structure (SMILES)
> 2500	CCCCN(C)C(=O)[C@H](CCCCN)NC(=O)[C@H](CC(C)C)NC(=O)Cc1cc(F)cc(F)c1
> 2500	CCCCN(C)C(=O)[C@H](CC(=O)O)NC(=O)[C@H](CC(C)C)NC(=O)Cc1cc(F)cc(F)c1
> 2500	CCCCN(C)C(=O)[C@H](CC1CCCCC1)NC(=O)[C@@H](CC(C)C)NC(=O)Cc1cc(F)cc(F)c1
> 2500	CCCCN(C)C(=O)[C@H](CC1CCCCC1)NC(=O)[C@@H]1CCCN1C(=O)Cc1cc(F)cc(F)c1

Biological target: Gamma-secretase
Test: Inhibition of gamma-secretase activity in H4 human neuroglioma cells by measuring amyloid beta production
Assay type: cell-based
Summary of the method: as §1

Structure (SMILES)	IC50 [nM]
CCCCN(C)C(=O)[C@H](CC1CCCCC1)NC(=O)[C@H](CC(C)C)NC(=O)[C@@H](OC)c1ccccc1	2000
CCCCN(C)C(=O)[C@H](CC1CCCCC1)NC(=O)[C@H](CC(C)C)NC(=O)Cc1cc(C(F)(F)F)cc(C(F)(F)F)c1	408
CCCCN(C)C(=O)[C@H](CC1CCCCC1)NC(=O)[C@H](CC(C)C)NC(=O)Cc1ccc(N)cc1	1100
CCCCN(C)C(=O)[C@H](CC1CCCCC1)NC(=O)[C@H](CC(C)C)NC(=O)[C@@](C)(OC)c1ccccc1	> 2500
CCCCN(C)C(=O)[C@H](CC1CCCCC1)NC(=O)[C@H](Cc1ccccc1)NC(=O)Cc1cc(F)cc(F)c1	2400
CC(C)C[C@H](NC(=O)Cc1ccc2ccccc2c1)C(=O)N[C@@H](CC1CCCCC1)[C@H](O)Cc1ccccc1C(=O)NC(C)(C)C	4.7
CCCCN(C)C(=O)[C@H](CC1CCCCC1)NC(=O)CNC(=O)Cc1cc(F)cc(F)c1	300
CCCCN(C)C(=O)[C@H](CC1CCCCC1)NC(=O)[C@H](CC(C)C)NC(=O)/C=C/c1ccccc1	> 2600
CCCCN(C)C(=O)[C@H](CC1CCCCC1)NC(=O)[C@H](CC(C)C)NC(=O)[C@](C)(O)c1ccccc1	> 2500
CCCCN(C)C(=O)[C@H](CC1CCCCC1)NC(=O)[C@H](CC(C)C)NC(=O)[C@H](OC)c1ccccc1	> 2500
CCCCN(C)C(=O)[C@H](CC1CCCCC1)NC(=O)[C@H](CC(C)C)NC(=O)Cc1cccc(OC)c1	480
CCCCN(C)C(=O)[C@H](CC1CCCCC1)NC(=O)[C@H](CC(C)C)NC(=O)[C@](C)(OC)c1ccccc1	> 2500
CCCCN(C)C(=O)[C@H](CC1CCCCC1)NC(=O)[C@@H]1CCCCN1C(=O)[C@@H](O)c1ccccc1	> 2500
CCCCN(C)C(=O)[C@H](CC1CCCCC1)NC(=O)[C@H](CC(C)C)NC(=O)C(O)(O)c1ccccc1	1
CCCCN(C)C(=O)[C@H](CC1CCCCC1)NC(=O)[C@H](C)NC(=O)Cc1cc(F)cc(F)c1	32
CCCCN(C)C(=O)[C@H](CC1CCCCC1)NC(=O)[C@H](CC(C)C)NC(=O)Cc1cc(OC)cc(OC)c1	800
CCCCN(C)C(=O)[C@@H]1Cc2ccccc2CN1C(=O)[C@H](CC(C)C)NC(=O)[C@@H](O)c1ccccc1	66
CCCCN(C)C(=O)[C@H](CC1CCCCC1)NC[C@H](CC(C)C)NC(=O)[C@@H](O)c1ccccc1	> 2500

Now from value to compound:

IC50 [nM]	Structure (SMILES)
52	CCCCN(C)C(=O)[C@H](CC1CCCCC1)NC(=O)[C@H](CC(C)C)NC(=O)Cc1cccc(Cl)c1
800	COC(=O)[C@H](CC1CCCCC1)NC(=O)[C@H](CC(C)C)NC(=O)Cc1ccccc1
240	CCCCNC(=O)[C@H](CC1CCCCC1)NC(=O)[C@H](CC(C)C)NC(=O)Cc1ccccc1
160	CCCCN(C)C(=O)[C@H](CC1CCCCC1)NC(=O)[C@H](CC(C)C)NC(=O)CCc1ccccc1
102	CC(C)C[C@H](NC(=O)Cc1ccccc1)C(=O)N[C@@H](CC1CCCCC1)C(=O)N(C)C
900	CCOC(=O)[C@H](CC1CCCCC1)NC(=O)[C@H](CC(C)C)NC(=O)Cc1ccccc1
50	CC(C)C[C@H](NC(=O)Cc1ccccc1)C(=O)N[C@@H](CC1CCCCC1)C(=O)N1CCCCC1
240	CCCCN(C)C(=O)[C@H](CC1CCCCC1)NC(=O)[C@H](CC(C)C)NC(=O)[C@H](O)c1ccccc1
20	CCCCN(C)C(=O)[C@H](CC1CCCCC1)NC(=O)[C@H](CC(C)C)NC(=O)Cc1cccc(F)c1
36	CCCCN(C)C(=O)[C@H](CC1CCCCC1)NC(=O)[C@H](CC(C)C)NC(=O)Cc1ccc(F)cc1
300	CC(C)CCC(=O)[C@H](CC1CCCCC1)NC(=O)[C@H](CC(C)C)NC(=O)Cc1ccccc1
150	CC(C)CNC(=O)[C@H](CC1CCCCC1)NC(=O)[C@H](CC(C)C)NC(=O)Cc1ccccc1
280	CCCCN(C)C(=O)[C@H](CC1CCCCC1)NC(=O)[C@H](CC(C)C)NC(=O)Cc1ccccc1F
13	CC(C)C[C@H](NC(=O)Cc1ccccc1)C(=O)N[C@@H](CC1CCCCC1)C(=O)N(C)CC(C)C
1000	CCCCN(C)C(=O)[C@@H](CC1CCCCC1)NC(=O)[C@H](CC(C)C)NC(=O)Cc1ccccc1
1200	CC(C)CC[C@@H](O)[C@H](CC1CCCCC1)NC(=O)[C@H](CC(C)C)NC(=O)Cc1ccccc1
3200	CCCCN(C)C(=O)[C@H](CC1CCCCC1)NC(=O)[C@H](CC(C)C)NC(=O)c1ccccc1
39	CC(C)C[C@H](NC(=O)Cc1ccccc1)C(=O)N[C@@H](CC1CCCCC1)C(=O)N(C)Cc1ccccc1
454	CCCCN(C)C(=O)[C@H](CC1CCCCC1)NC(=O)[C@H](CC(C)C)NC(=O)Cc1cccc(C)c1
130	CON(C)C(=O)[C@H](CC1CCCCC1)NC(=O)[C@H](CC(C)C)NC(=O)Cc1ccccc1
55	CCCCN(CC)C(=O)[C@H](CC1CCCCC1)NC(=O)[C@H](CC(C)C)NC(=O)Cc1ccccc1
17	CCCCN(C)C(=O)[C@H](CC1CCCCC1)NC(=O)[C@H](CC(C)C)NC(=O)Cc1ccccc1
> 2500	CCCCN(C)C(=O)[C@H](CC1CCCCC1)NC(=O)[C@H](CC(C)C)NC(=O)Cc1cccc(N)c1
1700	CCCCN(C)C[C@H](CC1CCCCC1)NC(=O)[C@H](CC(C)C)NC(=O)Cc1ccccc1
